This note sets out measurements from ChEMBL document CHEMBL1156302, “Discovery of a synthetic dual inhibitor of HIV and HCV infection based on a tetrabutoxy-calix[4]arene scaffold” (Bioorg Med Chem Lett, 2010).

One experiment concerns CCRF-CEM. The experiment is described as follows: Cytotoxicity against HCV infected human CEM cells. Format: cell-based.
The subject of the next experiment is Hepatitis C virus. The experiment is described as follows: Antiviral activity against HCV infected in human CEM cells assessed as inhibition of viral replication. In kind it is functional, organism-based, Hepacivirus hominis. The note with it: CCRF-CEM.
The next experiment relates to Human alphaherpesvirus 2. Kind of experiment: Antiviral activity against HSV2 assessed as inhibition of viral replication. In kind it is functional, organism-based.
Another experiment deals with Human alphaherpesvirus 1. The experiment is described as follows: Antiviral activity against HSV1 assessed as inhibition of viral replication. In kind it is functional, organism-based.
Experiment [1] has as its system Human immunodeficiency virus 1. The experiment is described as follows: Antiviral activity against HIV1 infected in human TZM-bl cells. In kind it is functional, organism-based. An outline of the steps: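 Host cells were TZM-bl, a HeLa line carrying firefly luciferase driven by an HIV promoter.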
For experiment [2], the system named is Human immunodeficiency virus 1. Kind of experiment: Antiviral activity against HIV1 infected in human CEMx174 cells. In kind it is functional, organism-based.
A short description of experiment [3]: Inhibition of VEGF binding to VEGFR.
Experiment [4] deals with Human immunodeficiency virus 1. Kind of experiment: Antiviral activity against HIV1 infected in human MT2 cells. Format: functional, organism-based. To be noted: Human immunodeficiency virus 1, MT2.
The subject of another experiment is MT2. Kind of experiment: Cytotoxicity against human MT2 cells. In kind it is cell-based. An outline of the steps: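 Cell toxicity was measured in MT-2 human T cells bearing HTLV-1 and expressed as ID50.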
A short description of experiment [5]: Inhibition of PDGF binding to PDGFR.
Another experiment concerns Hepatitis B virus. The experiment is described as follows: Antiviral activity against HBV assessed as inhibition of viral replication. In kind it is functional, organism-based.

Activity calls are given as the source filed them. The rule behind the calls is not given here.

Consider `CCCCOc1c2cc(C(=O)Nc3cc(C(=O)O)cc(C(=O)O)c3)cc1Cc1cc(C(=O)Nc3cc(C(=O)O)cc(C(=O)O)c3)cc(c1OCCCC)Cc1cc(C(=O)Nc3cc(C(=O)O)cc(C(=O)O)c3)cc(c1OCCCC)Cc1cc(C(=O)Nc3cc(C(=O)O)cc(C(=O)O)c3)cc(c1OCCCC)C2`, for which the IC50 is 50 µM in the experiment on CCRF-CEM; 1.8 µM with Hepatitis C virus; 4.96 µM in [3]; 0.36 µM in experiment [4]; more than 50 µM in the experiment on MT2; 2.62 µM in experiment [5]. The outcome with Human alphaherpesvirus 2, with Human alphaherpesvirus 1 and with Hepatitis B virus was inactive. Also, the outcome in experiment [1] and in [2] was Active.

`O=C(O)c1cc2c(O)c(c1)Cc1cc(C(=O)O)cc(c1O)Cc1cc(C(=O)O)cc(c1O)Cc1cc(C(=O)O)cc(c1O)C2`: the IC50 (with CCRF-CEM; in the experiment with Hepatitis C virus; in experiment [4]; in the experiment on MT2) was more than 50 µM each time.

As for `CCCCOc1c2cc(C(=O)N[C@@H](CCC(=O)O)C(=O)O)cc1Cc1cc(C(=O)N[C@@H](CCC(=O)O)C(=O)O)cc(c1OCCCC)Cc1cc(C(=O)N[C@H](CCC(=O)O)C(=O)O)cc(c1OCCCC)Cc1cc(C(=O)N[C@@H](CCC(=O)O)C(=O)O)cc(c1OCCCC)C2`, the IC50 in the experiment on CCRF-CEM was 100 µM; in the experiment with Hepatitis C virus, 4.1 µM; in [4], 2.4 µM; with MT2 it was more than 50 µM.

Take `CCCCOc1c2cc(C(=O)Nc3cc(C(=O)O)cc(C(=O)OCc4ccccc4)c3)cc1Cc1cc(C(=O)Nc3cc(C(=O)O)cc(C(=O)OCc4ccccc4)c3)cc(c1OCCCC)Cc1cc(C(=O)Nc3cc(C(=O)O)cc(C(=O)OCc4ccccc4)c3)cc(c1OCCCC)Cc1cc(C(=O)Nc3cc(C(=O)O)cc(C(=O)OCc4ccccc4)c3)cc(c1OCCCC)C2`: the IC50 in the experiment on CCRF-CEM was 12.5 µM; with Hepatitis C virus it was 25.6 µM; in experiment [3], 0.48 µM; in [4], more than 50 µM; in the experiment with MT2 it was more than 50 µM; in [5] it was 0.19 µM.

`CCCCOc1c2cc(C(=O)Nc3cc(C(=O)O)cc(C(=O)NC4CCCCC4)c3)cc1Cc1cc(C(=O)Nc3cc(C(=O)O)cc(C(=O)NC4CCCCC4)c3)cc(c1OCCCC)Cc1cc(C(=O)Nc3cc(C(=O)O)cc(C(=O)NC4CCCCC4)c3)cc(c1OCCCC)Cc1cc(C(=O)Nc3cc(C(=O)O)cc(C(=O)NC4CCCCC4)c3)cc(c1OCCCC)C2`: the IC50 with CCRF-CEM is more than 50 µM; in the experiment with Hepatitis C virus it was 4.1 µM; in [3] it was more than 10 µM; in [4] it was more than 50 µM; in the experiment on MT2 it was more than 50 µM; in experiment [5], 0.29 µM.

Regarding `CCCCOc1c2cc(C(=O)NCCN)cc1Cc1cc(C(=O)NCCN)cc(c1OCCCC)Cc1cc(C(=O)NCCN)cc(c1OCCCC)Cc1cc(C(=O)NCCN)cc(c1OCCCC)C2`, the IC50 in the experiment on CCRF-CEM is less than 12.5 µM; in the experiment with Hepatitis C virus, 5.7 µM; in experiment [4] it was less than 16 µM; in the experiment with MT2 it was 16 µM.

Consider `O=C(O)c1cc(NC(=O)c2cc3c(OCc4ccccc4)c(c2)Cc2cc(C(=O)Nc4cc(C(=O)O)cc(C(=O)O)c4)cc(c2OCc2ccccc2)Cc2cc(C(=O)Nc4cc(C(=O)O)cc(C(=O)O)c4)cc(c2OCc2ccccc2)Cc2cc(C(=O)Nc4cc(C(=O)O)cc(C(=O)O)c4)cc(c2OCc2ccccc2)C3)cc(C(=O)O)c1`, for which the concentration for half-maximal inhibition (IC50) in the experiment on CCRF-CEM was 0.46 µM; with Hepatitis C virus it was 1.4 µM; in [4] it was 0.3 µM; with MT2, 18 µM.

For `O=C(O)c1cc(NC(=O)c2cc3c(O)c(c2)Cc2cc(C(=O)Nc4cc(C(=O)O)cc(C(=O)O)c4)cc(c2O)Cc2cc(C(=O)Nc4cc(C(=O)O)cc(C(=O)O)c4)cc(c2O)Cc2cc(C(=O)Nc4cc(C(=O)O)cc(C(=O)O)c4)cc(c2O)C3)cc(C(=O)O)c1`, the IC50 with Hepatitis C virus was more than 50 µM; in [4], 6.7 µM; in the experiment with MT2, more than 50 µM.

Turning to `CCCCOc1c2cc(C(=O)O)cc1Cc1cc(C(=O)O)cc(c1OCCCC)Cc1cc(C(=O)O)cc(c1OCCCC)Cc1cc(C(=O)O)cc(c1OCCCC)C2`, the IC50 was 30.1 µM in the experiment on Hepatitis C virus, 2.9 µM in experiment [4] and 13 µM in the experiment on MT2.

In the case of `O=C(O)c1cc2c(OCc3ccccc3)c(c1)Cc1cc(C(=O)O)cc(c1OCc1ccccc1)Cc1cc(C(=O)O)cc(c1OCc1ccccc1)Cc1cc(C(=O)O)cc(c1OCc1ccccc1)C2`, the IC50 in the experiment on CCRF-CEM was 50 µM; with Hepatitis C virus, more than 50 µM; in [4] it was 37.1 µM; in the experiment with MT2, more than 50 µM.
